Reference: ChEMBL document CHEMBL1124794, “Synthesis, chemistry, and antineoplastic activity of alpha-halopyridinium salts: potential pyridone prodrugs of acylated vinylogous carbinolamine tumor inhibitors” (J Med Chem, 1990)
Where “and” joins values, the source holds several entries; their conditions need not be identical. Equal values may be shown once.

Tests used:
P388 [1] = assay: In vivo activity against P388 Lymphocytic Leukemia in CD2F1 mice at the dose of 400 mg/kg, activity expressed as TDS; 2/6; assay type: functional, Mus musculus
Summary of the method: (§1)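 CD2F1 mice were inoculated with ascitic fluid holding ca. 10^6 P388 cells. Drug was given daily from 24 h after inoculation, from solutions or suspensions made fresh each day, some as a saline suspension. TDS is survivors/initial animals on day 5. BWD is body weight on day 5 minus day 1. %T/C compares median survival of treated and control mice.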

[2] = Half life at the buffer concentration of 0.05 M.; assay type: ADME
P388 [3] = assay: In vivo activity against P388 Lymphocytic Leukemia in CD2F1 mice at the dose of 12.5 mg/kg, activity expressed as % T/C; assay type: functional, Mus musculus; summary of the method: as §1
L1210 [4] = assay: In vivo activity against murine L1210 tumor system at the dose of 21.6 mg/kg, activity expressed as TDS; 6/6; assay type: functional, Mus musculus
Summary of the method: (§2)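 L1210 lymphocytic leukemia: ascitic fluid with ca. 10^6 cells injected ip into CD2F1 mice. Dosing started 24 h after inoculation and was repeated daily for five doses in total, from solutions or suspensions made fresh each day. Toxicity day survivors were scored on day 5. Body weight difference is day 5 minus day 1. %T/C is based on median survival time versus controls.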

[5] = Half life at the pH 6.0; assay type: ADME; details: buffer
Summary of the method: (§3)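 Bis-carbamate in acetonitrile–water (1:1; buffer added to a 0.5 mg/mL acetonitrile solution), 0.05 M buffer, ionic strength 0.136 (KCl), 25 ± 0.1 °C. Buffers: phosphate pH 2.0; citrate pH 3.0–3.5; succinate pH 4.0; acetate pH 5.0; phosphate pH 6.0–8.0; borate pH 9.0; carbonate pH 10.0. HPLC bis-carbamate peak-area loss, ln(area0/areat) vs time slope = kobs. Duplicates averaged.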

P388 [6] = assay: In vivo activity against P388 Lymphocytic Leukemia in CD2F1 mice at the dose of 12.5 mg/kg, activity expressed as KE; assay type: functional, Mus musculus
[7] = Half life at the pH 2.0; assay type: ADME; details: buffer; summary of the method: as §3
P388 [8] = assay: In vivo activity against P388 Lymphocytic Leukemia in CD2F1 mice at the dose of 50 mg/kg, activity expressed as % T/C; assay type: functional, Mus musculus; summary of the method: as §1
P388 [9] = assay: In vivo activity against P388 Lymphocytic Leukemia in CD2F1 mice at the dose of 12.5 mg/kg, activity expressed as TDS; 6/6; assay type: functional, Mus musculus; summary of the method: as §1
P388 [10] = assay: In vivo activity against P388 Lymphocytic Leukemia in CD2F1 mice at the dose of 25 mg/kg, activity expressed as TDS; 6/6; assay type: functional, Mus musculus; summary of the method: as §1
[11] = Effect of Ionic strength on carbamate hydrolysis in acetonitrile-water at 0.05 M buffer concentration, pH 7.4,25 degree C; assay type: ADME
Summary of the method: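 Bis-carbamate in acetonitrile–0.05 M phosphate buffer (1:1), pH 7.4, 25 °C, at varied ionic strength. Loss of bis-carbamate HPLC peak area tracked over time. Pseudo-first-order kobs taken from the ln(area0/areat) vs time slope.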

[12] = Half life at the pH 8.0; assay type: ADME; details: buffer
P388 [13] = assay: In vivo activity against P388 Lymphocytic Leukemia in CD2F1 mice at the dose of 50 mg/kg, activity expressed as TDS; 6/6; assay type: functional, Mus musculus; summary of the method: as §1
[14] = Half life at the buffer concentration of 0.025 M.; assay type: ADME
Summary of the method: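 Bis-carbamate in acetonitrile–water (1:1), 25 ± 0.1 °C. Citrate buffer at pH 3.0 or phosphate buffer at pH 7.4, at 0.01, 0.025 or 0.05 M, ionic strength 0.136 (KCl). Kinetics followed by HPLC as the decrease in bis-carbamate peak area. The regression slope of ln(area0/areat) vs time gave pseudo-first-order kobs. Duplicates averaged.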

[15] = In vivo activity against murine M5076 tumor system at the dose of 60 mg/kg, activity expressed as body weight difference; T-C; assay type: functional, Mus musculus
L1210 [16] = assay: In vivo activity against murine L1210 tumor system at the dose of 36 mg/kg, activity expressed as TDS; 6/6; assay type: functional, Mus musculus; summary of the method: as §2
[17] = Half life at the pH 7.4; assay type: ADME; details: buffer
[18] = In vivo activity against murine M5076 tumor system at the dose of 36 mg/kg, activity expressed as %T/C.; assay type: functional, Mus musculus
Summary of the method: (§4)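 M5076: ascitic fluid with ca. 10^6 cells inoculated ip into CD2F1 mice. Dosing started 24 h after inoculation and was then given every 4 days for four doses in total, from solutions or suspensions made fresh each day. Toxicity day survivors were scored on day 5. Body weight difference is day 14 minus day 1. %T/C is based on median survival time versus controls.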

L1210 [19] = assay: In vivo activity against murine L1210 tumor system at the dose of 21.6 mg/kg, activity expressed as body weight difference; T-C; assay type: functional, Mus musculus; summary of the method: as §2
L1210 [20] = assay: In vivo activity against murine L1210 tumor system at the dose of 36 mg/kg, activity expressed as KE; assay type: functional, Mus musculus; summary of the method: as §2
[21] = In vivo activity against murine M5076 tumor system at the dose of 60 mg/kg, activity expressed as %T/C.; assay type: functional, Mus musculus
P388 [22] = assay: In vivo activity against P388 Lymphocytic Leukemia in CD2F1 mice at the dose of 400 mg/kg, activity expressed as body weight difference; T-C; assay type: functional, Mus musculus; summary of the method: as §1
[23] = In vivo activity against murine M5076 tumor system at the dose of 100 mg/kg, activity expressed as KE; assay type: functional, Mus musculus; summary of the method: as §4
L1210 [24] = assay: In vivo activity against murine L1210 tumor system at the dose of 166.7 mg/kg, activity expressed as TDS; 5/6; assay type: functional, Mus musculus; summary of the method: as §2
P388 [25] = assay: In vivo activity against P388 Lymphocytic Leukemia in CD2F1 mice at the dose of 50 mg/kg, activity expressed as KE; assay type: functional, Mus musculus
[26] = Effect of pH on carbamate hydrolysis in 0.05 M buffer concentration at the pH 6.0, 25 degree C.; assay type: ADME; summary of the method: as §3
P388 [27] = assay: In vivo activity against P388 Lymphocytic Leukemia in CD2F1 mice at the dose of 25 mg/kg, activity expressed as % T/C; assay type: functional, Mus musculus; summary of the method: as §1
[28] = Effect of pH on carbamate hydrolysis in 0.05 M buffer concentration at the pH 3.0, 25 degree C.; assay type: ADME; summary of the method: as §3
L1210 [29] = assay: In vivo activity against murine L1210 tumor system at the dose of 36 mg/kg, activity expressed as %T/C.; assay type: functional, Mus musculus; summary of the method: as §2
[30] = Effect of pH on the hydrolysis of pyridinium Moity in 0.05 M buffer concentration at the pH 7.4; assay type: ADME
Summary of the method: (§5)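 Pyridinium salt in 0.05 M phosphate buffer, pH 6.0–8.0 (set by pH meter), ionic strength 0.25 M, 25 °C. Decrease in the pyridinium UV absorbance maximum followed over time to give pseudo-first-order kobs and half-life.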

[31] = Half life at the pH 7.0; assay type: ADME; details: buffer
Summary of the method: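 Pyridinium-to-pyridone hydrolysis in 0.05 M phosphate buffer, ionic strength 0.25 M, 25 °C. pH set by meter. Loss of the pyridinium UV absorption maximum was followed over time to give pseudo-first-order k_obs and half-life.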

MX1 = assay: In vivo activity against murine MX-1 tumor system at the dose of 37.5 mg/kg, activity expressed as body weight difference.; assay type: functional, Mus musculus
[32] = Effect of pH on the hydrolysis of pyridinium Moity in 0.05 M buffer concentration at the pH 6.0; assay type: ADME; summary of the method: as §5

half-life [2]	half-life [5]	half-life [12]	half-life [17]	Structure (SMILES)	T/C (P388 [3])	KE (P388 [6])	T/C (P388 [8])	TDS (P388 [9])	TDS (P388 [10])	TDS (P388 [13])	KE (P388 [25])	T/C (P388 [27])	further results
53.5 min	51.4 min	54.1 min	53.5 min	CC(C)NC(=O)OCc1c(COC(=O)NC(C)C)c(-c2ccn(C)c(=O)c2)n2c1CCC2	116%	-1.39	132%	6	6	6	-0.38	130%	TDS (P388 [1]): 2; TDS (L1210 [4]): 6; half-life [7]: 2.11 min; K obs [11]: 0.013 min⁻¹ and 0.0124 min⁻¹ and 0.008 min⁻¹; half-life [14]: 51.9 min; BWD [15]: 0.9 g; TDS (L1210 [16]): 6; T/C [18]: 117%; BWD (L1210 [19]): -0.3 g; KE (L1210 [20]): -0.86; T/C [21]: 114%; BWD (P388 [22]): -1 g; KE [23]: -1.49; TDS (L1210 [24]): 5; K obs [26]: 0.0135 min⁻¹; K obs [28]: 0.0304 min⁻¹; T/C (L1210 [29]): 135%
34.6 min	158 min	13.3 min	20.5 min	CC(C)NC(=O)OCc1c(COC(=O)NC(C)C)c(-c2cc[n+](C)c(F)c2)n2c1CCC2.[I-]	149%	0.75	157%	6	6	6	1.32	141%	K obs [30]: 0.0337 min⁻¹; half-life [31]: 33.8 min; BWD (MX1): 0.3 g; K obs [32]: 0.0044 min⁻¹
